Most compounds without a hit are left out; they make up all but 2.3% or so of the library.
TRPC6 inh – mouse TRPC6 channel inhibitors, primary screen, cell-based, HEK293, membrane potential dye | Short transient receptor potential channel 6 (Mus musculus), Q61143 | ACh-evoked depolarization; active compounds read low | B-score at 10 µM | 310,000 tested, 1.1% active | AID 2553, 2010;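 active means B-score under library mean minus 3 SD, initial fluorescence not abnormally high, positive integrated signal ratio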;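 further: B-score derived from integrated fluorescence ratio over the kinetic read; more negative B-score means stronger inhibition of depolarization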
Target sequence (Q61143 whole entry, looked up): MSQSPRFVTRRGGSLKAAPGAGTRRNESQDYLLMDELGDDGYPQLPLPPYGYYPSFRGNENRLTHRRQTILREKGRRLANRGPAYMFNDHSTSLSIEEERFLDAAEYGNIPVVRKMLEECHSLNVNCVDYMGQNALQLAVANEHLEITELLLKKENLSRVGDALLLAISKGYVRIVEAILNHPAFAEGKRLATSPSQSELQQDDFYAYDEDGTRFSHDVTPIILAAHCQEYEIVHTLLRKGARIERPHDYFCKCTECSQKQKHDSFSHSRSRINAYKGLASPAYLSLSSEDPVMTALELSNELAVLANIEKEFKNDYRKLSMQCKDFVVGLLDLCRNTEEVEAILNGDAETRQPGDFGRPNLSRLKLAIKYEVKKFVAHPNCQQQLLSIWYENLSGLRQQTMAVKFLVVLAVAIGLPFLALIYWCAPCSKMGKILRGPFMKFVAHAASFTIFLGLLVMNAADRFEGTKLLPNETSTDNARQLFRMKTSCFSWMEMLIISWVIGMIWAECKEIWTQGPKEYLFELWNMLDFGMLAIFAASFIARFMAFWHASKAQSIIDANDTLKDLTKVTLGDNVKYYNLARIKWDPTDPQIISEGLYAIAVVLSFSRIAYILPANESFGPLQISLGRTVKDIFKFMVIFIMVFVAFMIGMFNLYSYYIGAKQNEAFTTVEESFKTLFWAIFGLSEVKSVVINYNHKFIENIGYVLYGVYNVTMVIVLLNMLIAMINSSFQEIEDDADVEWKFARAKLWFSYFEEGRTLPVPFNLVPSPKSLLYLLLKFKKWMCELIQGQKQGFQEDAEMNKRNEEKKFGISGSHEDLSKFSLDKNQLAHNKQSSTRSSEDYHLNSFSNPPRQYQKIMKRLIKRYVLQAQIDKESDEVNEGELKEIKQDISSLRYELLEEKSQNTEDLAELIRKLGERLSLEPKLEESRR
TRPC4 block – inhibitors of mouse TRPC4 channel, primary screen, Fluo4 calcium, HEK293 TRPC4beta/mu-opioid cells | DAMGO-evoked Fluo4 calcium flux; active compounds read low | Short transient receptor potential channel 4 (Mus musculus), Q9QUQ5 | B-score at 10 µM | 300,000 tested, 0.39% active;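 active means B-score over 3 SD under the library average, no early fluorescence shift, positive overall ratio signal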
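Material: HEK293 cells with stable TRPC4beta plus mu-opioid receptor expression; probe or stimulus: DAMGO in two steps, submaximal then maximal; technique: Fluo4 calcium fluorescence by kinetic imaging, 5 s 1 Hz baseline; measure: integrated fluorescence ratio relative to baseline, converted to per-well B score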
TRPC6 act – mouse TRPC6 channel activators, primary screen, cell-based, HEK293, membrane potential dye. B-score at 10 µM. AID 2550, 2010. HEK293-TRPC6 membrane potential dye fluorescence; active compounds read high. Short transient receptor potential channel 6 (Mus musculus), Q61143. 310,000 tested, 0.13% active;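 active means B-score of the integrated fluorescence ratio above library mean plus 3 SD, and starting fluorescence ratio within library mean plus 5 SD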;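 further: higher score means more depolarization so channel activation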
TRPC4 act – activators of mouse TRPC4 channel, primary screen, Fluo4 calcium, HEK293 TRPC4beta/mu-opioid cells | 310,000 tested, 0.49% active | Short transient receptor potential channel 4 (Mus musculus), Q9QUQ5 | B-score at 10 µM | Fluo4 calcium fluorescence; active compounds read high;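 active means B-score above 5 SD of library B-scores, and initial fluorescence ratio not above library mean plus 5 SD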;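 further: positive B-score marks a calcium rise read as TRPC4 activation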
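Assay system: HEK293 cells stably co-expressing mouse TRPC4beta and mu-opioid receptor / Timing: Fluo4 dye loading 45 min at room temperature, 110 s recording / Signal: Fluo4 calcium-sensitive dye fluorescence, kinetic, 1 Hz baseline / Read-out: integrated baseline-normalised fluorescence ratio, converted to per-well B score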
TRPC4 potent – positive allosteric modulators of TRPC4, primary screen, cell-based, mouse TRPC4beta, HEK293 mu-opioid, Fluo-4 calcium; Short transient receptor potential channel 4 (Mus musculus), Q9QUQ5; DAMGO EC20, Fluo-4 Ca2+ flux; active compounds read high; B-score at 10 µM; 310,000 tested, 0.42% active; AID 2227, 2009;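 active means B-score of calcium response area above 5 SD of library B-scores, with initial fluorescence ratio within 5 SD of library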
TRPC4 sel inh 2 – mouse TRPC4 off-target activity of TRPC6 inhibitors, second screen; shares compounds with TRPC6 inh; HEK293 TRPC4/MOR, membrane potential dye fluorescence; channel activated by saturating DAMGO dose; inhibition, % at 10 µM; 920 tested, 42% active;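 active means compounds whose fluorescence signal differed from control wells by over 3 SD, either direction, in both duplicate plates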
TRPC4 spec – mouse TRPC4 modulation by TRPC6 hits, confirmation, selectivity assay for TRPC6 inhibitor project, cell-based, HEK293 TRPC4/mu-opioid, membrane potential dye; shares compounds with TRPC6 inh; membrane potential fluorescence; activity change, negative = inhibition, % at 10 µM; 920 tested, 61% active; AID 2777, 2010;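 active means rise or fall in signal beyond 3 SD of buffer-only wells in both replicate plates, either sign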;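 further: integrated kinetic ratio of fluorescence range over baseline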
HEK293 MPD ctr 2-1 – nonspecific membrane potential effects, parental HEK293, confirmation, counter-screen for TRPC6 inhibitor project, cell-based, second counter screen. 920 tested, 31% active. parental HEK293 membrane potential dye fluorescence; maximal acetylcholine challenge after compound addition. AID 2779, 2010. signal change vs control, % at 10 µM. shares compounds with TRPC6 inh;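 active means membrane potential signal moving either way by over 3 SD of the maximum-effect control, in both duplicate plates, meaning non-specific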
HEK293 MPD ctr-1 – membrane potential modulation in parental HEK293, confirmation, counter-screen for TRPC6 inhibitor project, cell-based. shares compounds with TRPC6 inh. parental HEK293 membrane potential dye fluorescence. membrane potential signal change, % at 10 µM. 920 tested, 60% active. AID 2780, 2010;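 active means membrane potential signal shifting up or down by more than 3 SD of buffer-only wells, on both duplicate plates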
HEK293 MPD ctr-2 – parental HEK293 membrane potential modulation, confirmation, counter-screen for TRPC6 modulator project, cell-based | shares compounds with TRPC6 inh | membrane potential dye fluorescence | membrane potential signal change, % at 10 µM | 2,400 tested, 51% active | AID 488924, 2010;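 active means membrane potential signal moves up or down beyond 5 SD from buffer-only wells, on both duplicate plates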
HEK293 MPD ctr 2-2 – second counter-screen for TRPC6 modulators: effect in parental HEK293 cells. inhibition, % at 10 µM. membrane potential dye fluorescence; after compound, maximal acetylcholine stimulation. 2,400 tested, 14% active. shares compounds with TRPC6 inh. AID 488926;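 active means membrane potential signal drops by more than 5 SD from the mean control signal, in both duplicate plates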
TRPC4 ctr mod – TRPC4 modulation by TRPC6 hit compounds, confirmation, selectivity assay for TRPC6 modulator project, cell-based, HEK293 TRPC4/mu-opioid, membrane potential dye, mouse | percent change from control (negative = decrease, positive = increase), % at 10 µM | AID 488927, 2010 | shares compounds with TRPC6 inh | 2,400 tested, 69% active | membrane potential fluorescence;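 active means membrane potential signal moved up or down beyond 5 SD of buffer control wells, in both duplicate plates, actives on both sides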
TRPC4/MOR inh 2 – second check of whether TRPC6 modulators also affect mouse TRPC4; 2,400 tested, 55% active; HEK293 TRPC4/mu-opioid, membrane potential dye fluorescence; stimulated with maximal-effect DAMGO; shares compounds with TRPC6 inh; inhibition, % at 10 µM;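 active means drop in membrane potential signal beyond 5 SD of the control wells in both duplicate plates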;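 further: TRPC4 counter screen for TRPC6 hits run under conditions tuned for TRPC6 not TRPC4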
TRPC6 inh conf – mouse TRPC6 channel inhibitors, confirmation, HEK293 cells, membrane potential dye, duplicate; inhibition, % at 10 µM; shares compounds with TRPC6 inh; AID 488960, 2010; 3,300 tested, 43% active; ACh-evoked depolarization;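 active means fluorescence ratio falls more than 5 SD below the full-stimulation control mean, in both duplicate runs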;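 further: integrated fluorescence ratio of peak minus minimum over baseline after agonist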
TRPC6 act conf – mouse TRPC6 channel activators, confirmation, HEK293 cells, membrane potential dye, duplicate | shares compounds with TRPC6 inh | HEK293-TRPC6 membrane potential dye fluorescence, FDSS | activation, % at 10 µM | 2,800 tested, 11% active | AID 488961, 2010;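 active means ratio signal rise beyond 5 SD above unstimulated control wells' mean, seen in both duplicate runs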
A number is an active result; i = inactive; nt = no result given.

SMILES	TRPC6 inh	TRPC4 block	TRPC6 act	TRPC4 act	TRPC4 potent	HEK293 MPD ctr-2	HEK293 MPD ctr 2-2	TRPC4 ctr mod	TRPC4/MOR inh 2	TRPC6 inh conf	TRPC6 act conf	others
COc1cc(C(=O)Nc2ccc3c(c2)N(C(=O)CCN(C)C)c2ccccc2CC3)cc(OC)c1OC	-8.8	i	i	i	i	i	i	i	i	58%	i
O=c1[nH]c(CN2CCN(c3ccc([N+](=O)[O-])cc3)CC2)nc2ccsc12	i	i	i	i	i	nt	nt	nt	nt	nt	nt
COc1ccc(NS(=O)(=O)c2ccc3oc(=O)c4[nH]c(=O)c(=O)n(C)c4c3c2)cc1	i	i	i	i	i	nt	nt	nt	nt	nt	nt
NS(=O)(=O)c1ccc(CCNC(=O)COC(=O)CCSc2ccc(Cl)cc2)cc1	i	i	i	i	i	nt	nt	nt	nt	nt	nt
COc1ccc2c(c1)-c1c(ssc1=S)C(C)(C)N2	-5.6	i	i	i	i	-164%	i	-33%	60%	46%	i
Cc1ccc(C(=O)NCC(=O)OCC(=O)NCC(F)(F)F)cc1	i	i	i	i	i	nt	nt	nt	nt	nt	nt
COc1cc(/C=C/C(=O)c2ccc3c(c2)OCCO3)cc(Br)c1OCC(=O)N(C)C	i	i	12.9	i	i	126.0%	i	27.0%	i	i	51.0%
O=C(NC12CC3CC(CC(C3)C1)C2)c1ccc([N+](=O)[O-])cc1	i	i	i	i	i	nt	nt	nt	nt	nt	nt
c1ccc(Nc2nc(N3CCCCC3)nc(N3CCNCC3)n2)cc1	-5.6	i	i	i	30	i	i	14%	58%	55%	nt
CC(Nc1nc(N2CCN(S(C)(=O)=O)CC2)nc2ccccc12)c1ccccc1 (stereo not given)	-6	i	i	i	i	-158%	i	-26%	52%	i	i
O=C(O)Cc1sc(-c2ccccc2Cl)nc1-c1ccccc1	-6.2	i	i	i	i	i	i	i	i	i	i
CCc1noc(C)c1C(=O)Nc1ccc(S(=O)(=O)N2CCCCC2)cc1	i	i	i	i	i	nt	nt	nt	nt	nt	nt
COc1ccc(CCNC(=O)Cn2ccc3c(OC)cccc3c2=O)cc1OC	i	i	i	i	i	nt	nt	nt	nt	nt	nt
CCOC(=O)C1=C(c2ccccc2)N(C)C(=O)NC1c1ccc(O)c(OC)c1 (stereo not given)	-9.18	i	i	i	i	nt	nt	nt	nt	i	i	TRPC4 sel inh 2=i;TRPC4 spec=0.0%;HEK293 MPD ctr 2-1=i;HEK293 MPD ctr-1=0.0%
CCn1c(SCC(=O)N2CCOCC2)nc2c([nH]c3ccccc32)c1=O	i	i	i	i	i	nt	nt	nt	nt	nt	nt
CNC(=O)CSCc1c(Cl)cccc1Cl	-11	i	i	i	i	i	i	i	i	i	i
N#Cc1c(NCCN)nc(-c2ccccc2)c2c1CCCC2	-6.15	i	i	i	i	i	i	i	85.0%	67.0%	i
CC(C(=O)Nc1ccc(Cl)cc1Cl)N1C(=O)NC2(CCCC2)C1=O (stereo not given)	i	i	i	i	i	nt	nt	nt	nt	nt	nt
CN1CCN(C(c2ccc(F)cc2)c2nnnn2Cc2cccs2)CC1 (stereo not given)	i	i	i	i	i	nt	nt	nt	nt	nt	nt
O=[N+]([O-])c1ccc(S(=O)(=O)Nc2nc3ccccc3nc2Nc2ccccc2)cc1	i	i	i	i	i	nt	nt	nt	nt	nt	nt
CCOC(=O)c1ccccc1NC(=O)c1ccc(F)cc1	i	i	i	i	i	nt	nt	nt	nt	nt	nt
CC1CC(C)CN(C(=O)CN(C)S(=O)(=O)c2ccc3c(c2)c(=O)n(C)c(=O)n3C)C1 (stereo not given)	i	i	i	i	i	nt	nt	nt	nt	nt	nt
Nc1c(-c2ccccc2)cnn1-c1ccccc1	i	i	i	i	i	nt	nt	nt	nt	nt	nt
CN1CCN(c2nc3c(c(=O)n(C)c(=O)n3C)n2CCSc2nnnn2-c2ccccc2)CC1	-7.3	i	i	i	i	-114%	100%	-41%	56%	50%	i
CCOC(=O)c1cnc2ccc(C(=O)OC)cc2c1Nc1ccc(C(=O)O)cc1	-5.2	i	i	i	i	-248%	i	-37%	43%	i	i
COc1ccc2c(c1)c(C)cc[n+]2Cc1ccccc1	-5.2	i	i	i	i	-260%	i	-48%	52%	48%	i
Cc1cc(=O)n2nc(N3CCCC(C(=O)N4CCc5ccccc54)C3)sc2n1 (stereo not given)	-8.7	i	i	i	i	nt	nt	nt	nt	i	i	TRPC4 sel inh 2=i;TRPC4 spec=i;HEK293 MPD ctr 2-1=i;HEK293 MPD ctr-1=i
CCN(CC)CCn1c(=N)n(CCOc2ccccc2)c2ccccc21	-12	i	i	i	i	nt	nt	nt	nt	i	i	TRPC4 sel inh 2=52%;TRPC4 spec=15%;HEK293 MPD ctr 2-1=272%;HEK293 MPD ctr-1=6.5%
